Consider one compound from ChEMBL document CHEMBL1250420, “Identification of chalcones as in vivo liver monofunctional phase II enzymes inducers” (Bioorg Med Chem, 2010).

Active and inactive are the calls of the source. The rule behind the calls is not given here.

Data set [1] deals with Liver microsomes. The data set can be described thus: Metabolic stability in rat liver microsome. Type of data set: ADME. The procedure, abridged: (§1)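 Female Wistar rat liver microsomes (100,000 × g pellet) at 1 mg/mL protein with 400 µM flavonoid (DMSO <1%). Incubated 0.5 h at 37 °C, with or without an NADPH-generating system (MgCl2, NADP+, glucose 6-phosphate, G6PDH) in 0.1 M phosphate pH 7.4, 1.5 mM EDTA. Heat-inactivated control included; triplicate; read by UV spectra and chromatography.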
(Microsomes from liver hold many membrane-bound enzymes, among them those of drug oxidation.)

For another data set, the system named is TK-10. Briefly: Cytotoxicity against human TK10 cells. It is filed as functional, cell-based.
The subject of data set [2] is Rattus norvegicus. The data set can be described thus: Induction glutathione-S-transferase activity in rat liver at 15 mg/kg, po qd.
Data set [3] deals with Rattus norvegicus. Briefly: Toxicity in Sprague-Dawley rat assessed as haemoglobin level at 10 mg/kg/day, po (RVb = 15.1 +/- 4.1 g/L). The settings on record: in vivo.
The target in data set [4] is T1, Quinone oxidoreductase (Homo sapiens) (UniProt Q08257).
T1 sequence (whole entry): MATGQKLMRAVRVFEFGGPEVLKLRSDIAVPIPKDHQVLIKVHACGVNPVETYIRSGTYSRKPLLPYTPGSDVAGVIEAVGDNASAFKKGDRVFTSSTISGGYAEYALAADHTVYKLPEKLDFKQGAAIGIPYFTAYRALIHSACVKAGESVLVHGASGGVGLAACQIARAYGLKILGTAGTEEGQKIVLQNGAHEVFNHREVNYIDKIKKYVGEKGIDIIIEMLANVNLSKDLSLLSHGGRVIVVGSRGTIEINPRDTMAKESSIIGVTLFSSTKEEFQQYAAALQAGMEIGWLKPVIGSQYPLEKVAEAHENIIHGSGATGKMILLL
The data set can be described thus: Induction of quinone reductase activity in human MCF7 cells. It is filed as cell-based. Put shortly:
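QR induction in MCF-7 tumour cells at 40 µM, a level chosen from a flavone dose–response; result given as ratio of QR specific activity, treated/control.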

Data set [5] relates to Rattus norvegicus. Briefly: Toxicity in Sprague-Dawley rat assessed as glutamic-oxalate transaminase level at 10 mg/kg/day, po (RVb = 71.4 +/- 7.8 U/L). Particulars: in vivo.
Data set [6] relates to Rattus norvegicus. Briefly: Induction of quinone reductase activity in rat liver at 22.5 mg/kg, po qd. Type of data set: functional. Particulars: dose 15.0 mg/kg, in the assay text read “at 15.0 mg/kg” for “at 22.5 mg/kg”. Put shortly: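 Oral dosing for 15 days over 3 weeks, then liver QR read as loss of 600 nm absorbance of DCPIP (80 µM) with 0.2 mM NADH, 5 µM FAD, 25 mM Tris–HCl pH 7.4, 6% BSA, 0.01% Tween 20. Specific activity expressed as % change from basal-diet control, n = 5, means ± SE, Student's t-test.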

Data set [7] concerns Rattus norvegicus. The data set can be described thus: Toxicity in Sprague-Dawley rat assessed as glutamic-pyruvate level at 10 mg/kg/day, po (RVb = 22.8 +/-13.2 U/L). The settings on record: in vivo.
The next data set has as its system HT-29. The data set can be described thus: Cytotoxicity against human HT-29 cells. It is filed as functional, cell-based.
Data set [8] concerns Liver microsomes. The data set can be described thus: Metabolic stability in rat liver microsome in presence of NADPH. Type of data set: ADME. The procedure, abridged:
as §1

Data set [9] relates to Rattus norvegicus. Briefly: Induction glutathione-CYP1A1 in rat liver at 15 mg/kg, po qd by EROD assay.
In the next data set the test system is MCF7. Briefly: Cytotoxicity against human MCF7 cells. Type of data set: functional, cell-based.
The test system of data set [10] is Rattus norvegicus. Briefly: Toxicity in Sprague-Dawley rat assessed as change in body weight at 10 mg/kg/day, po. Particulars: in vivo.
Data set [11] has as its system Rattus norvegicus. The data set can be described thus: Toxicity in Sprague-Dawley rat assessed as leucocyte level at 10 mg/kg/day, po. Particulars: in vivo.

As for `O=C(/C=C/c1ccc(Br)cc1)c1ccccc1O`, the Stability entry in the data set on Liver microsomes [1] and with Liver microsomes [8] was “Stable” each time. Further, the result with TK-10, with HT-29 and in the data set on MCF7 was inactive. The Activity in the data set with Rattus norvegicus [2] was -30%; in the data set on Rattus norvegicus [3], 8.4 g/L; with Rattus norvegicus [5] it was 61.7 U/L; in the data set with Rattus norvegicus [6], 128%; with Rattus norvegicus [7] it was 26 U/L; with Rattus norvegicus [9], -80%. Besides, the Activity entry is “Non-toxic” with Rattus norvegicus [10] and 7700 µL⁻¹ with Rattus norvegicus [11]. Besides, the result in [4] was Active.
